Results taken from ChEMBL document CHEMBL2069235, “Synthesis and biological evaluation of tyrosine modified analogues of the α4β7 integrin inhibitor biotin-R₈ERY” (Bioorg Med Chem, 2012).
Active and inactive are the calls of the source. The rule behind the calls is not given here. *1 amine or outer side, *2 acyl side, *3 side chain or, on linkers, in order; H or OH if unused. Where a SMILES comes first, the peptide text is derived from it. [ ]: non-standard residue; d: D form. The star is where a group is joined. X7 = O=C([C@H](Cc1ccc(-c2cccc([N+](=O)[O-])c2)cc1)N[*:1])[*:2]; Phe(4-(2-MeO-Ph)) = COc1ccccc1-c1ccc(C[C@H](N)C(=O)O)cc1; X3 = COc1cccc(OC)c1-c1ccc(C[C@H](N[*:1])C(=O)[*:2])cc1; X6 = COc1ccc(-c2ccc(C[C@H](N[*:1])C(=O)[*:2])cc2)cc1OC; X5 = N#Cc1ccc(-c2ccc(C[C@H](N[*:1])C(=O)[*:2])cc2)cc1; Bip(4'-Me) = Cc1ccc(-c2ccc(C[C@H](N)C(=O)O)cc2)cc1; X4 = O=C([C@H](Cc1ccc(C2=CCCCC2)cc1)N[*:1])[*:2]; Biotin = O=C1N[C@H]2[C@H](CS[C@H]2CCCCC(=O)*)N1; X1 = O=C([C@H](Cc1ccc(C2CCCCC2)cc1)N[*:1])[*:2]

Columns and labels:
Assay type in all cases: cell-based
[1] = target: T1, Integrin alpha-4/beta-7 (Mus musculus) (UniProt Q00651+P26011); experiment: Inhibition of alpha4beta7 assessed as inhibition of Mn(2+)-activated adhesion of mouse TK-1 T cells to mouse MAdCAM-1 at 50 uM incubated for 1 hr by cell adhesion assay
How it was run: (§1)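 TK-1 cells (mouse AKR/Cum α4β7+/α4β1− CD8 T lymphoma), grown at 37 °C in RPMI 1640 with 10% FCS and 0.05 mM β-mercaptoethanol, were washed and held 1 h at room temperature in HBSS/10 mM Hepes with peptide. They were then activated with 2 mM MnCl₂ and added at 10⁶ cells/well to glass slides coated with mouse MAdCAM-1-Fc (10 μg/ml, FBS-blocked). Adhesion ran 30 min.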

[2] = target: T1, Integrin alpha-4/beta-7 (Mus musculus); experiment: Inhibition of alpha4beta7 assessed as inhibition of Mn(2+)-activated adhesion of mouse TK-1 T cells to mouse MAdCAM-1 at 100 uM incubated for 1 hr by cell adhesion assay; how it was run: as §1
[3] = target: T1, Integrin alpha-4/beta-7 (Mus musculus); experiment: Inhibition of alpha4beta7 assessed as inhibition of Mn(2+)-activated adhesion of mouse TK-1 T cells to mouse MAdCAM-1 at <5 to 10 uM incubated for 1 hr by cell adhesion assay; how it was run: as §1
[4] = target: T1, Integrin alpha-4/beta-7 (Mus musculus); experiment: Inhibition of alpha4beta7 assessed as inhibition of Mn(2+)-activated adhesion of mouse TK-1 T cells to mouse MAdCAM-1 at 25 uM incubated for 1 hr by cell adhesion assay; how it was run: as §1

Row | inhibition [1] [%] | inhibition [2] [%] | inhibition [3] | inhibition [4] | SMILES
1 | 50.5 | 60.3 | – | – | N=C(N)NCCC[C@H](NC(=O)CCCC[C@@H]1SC[C@@H]2NC(=O)N[C@@H]21)C(=O)N[C@@H](CCCNC(=N)N)C(=O)N[C@@H](CCCNC(=N)N)C(=O)N[C@@H](CCCNC(=N)N)C(=O)N[C@@H](CCCNC(=N)N)C(=O)N[C@@H](CCCNC(=N)N)C(=O)N[C@@H](CCCNC(=N)N)C(=O)N[C@@H](CCCNC(=N)N)C(=O)N[C@@H](CCC(=O)O)C(=O)N[C@@H](CCCNC(=N)N)C(=O)N[C@@H](Cc1ccc(-c2cccc([N+](=O)[O-])c2)cc1)C(=O)O (Biotin-RRRRRRRRER[X7]-OH)
2 | 37.9 | 50.1 | – | – | COc1ccc(-c2ccc(C[C@H](NC(=O)[C@H](CCCNC(=N)N)NC(=O)[C@H](CCC(=O)O)NC(=O)[C@H](CCCNC(=N)N)NC(=O)[C@H](CCCNC(=N)N)NC(=O)[C@H](CCCNC(=N)N)NC(=O)[C@H](CCCNC(=N)N)NC(=O)[C@H](CCCNC(=N)N)NC(=O)[C@H](CCCNC(=N)N)NC(=O)[C@H](CCCNC(=N)N)NC(=O)[C@H](CCCNC(=N)N)NC(=O)CCCC[C@@H]3SC[C@@H]4NC(=O)N[C@@H]43)C(=O)O)cc2)cc1OC (Biotin-RRRRRRRRER[X6]-OH)
3 | 66.4 | 71.3 | – | – | N=C(N)NCCC[C@H](NC(=O)[C@H](CCCNC(=N)N)NC(=O)[C@H](CC(=O)O)NC(=O)[C@H](Cc1ccc(O)cc1)NC(=O)[C@@H](CCCNC(=N)N)NC(=O)[C@@H](CCCNC(=N)N)NC(=O)[C@@H](CCCNC(=N)N)NC(=O)[C@@H](CCCNC(=N)N)NC(=O)[C@@H](CCCNC(=N)N)NC(=O)[C@@H](CCCNC(=N)N)NC(=O)[C@@H](CCCNC(=N)N)NC(=O)[C@@H](CCCNC(=N)N)NC(=O)[C@@H](CCCNC(=N)N)NC(=O)CCCC[C@@H]1SC[C@@H]2NC(=O)N[C@@H]21)C(=O)N[C@@H](CCC(=O)O)C(=O)N[C@@H](Cc1ccc(O)cc1)C(=O)O
4 | 49.7 | 59.1 | – | – | N=C(N)NCCC[C@H](NC(=O)CCCC[C@@H]1SC[C@@H]2NC(=O)N[C@@H]21)C(=O)N[C@@H](CCCNC(=N)N)C(=O)N[C@@H](CCCNC(=N)N)C(=O)N[C@@H](CCCNC(=N)N)C(=O)N[C@@H](CCCNC(=N)N)C(=O)N[C@@H](CCCNC(=N)N)C(=O)N[C@@H](CCCNC(=N)N)C(=O)N[C@@H](CCCNC(=N)N)C(=O)N[C@@H](CCC(=O)O)C(=O)N[C@@H](CCCNC(=N)N)C(=O)N[C@@H](Cc1ccc(C2=CCCCC2)cc1)C(=O)O (Biotin-RRRRRRRRER[X4]-OH)
5 | 45 | 57 | – | – | N#Cc1ccc(-c2ccc(C[C@H](NC(=O)[C@H](CCCNC(=N)N)NC(=O)[C@H](CCC(=O)O)NC(=O)[C@H](CCCNC(=N)N)NC(=O)[C@H](CCCNC(=N)N)NC(=O)[C@H](CCCNC(=N)N)NC(=O)[C@H](CCCNC(=N)N)NC(=O)[C@H](CCCNC(=N)N)NC(=O)[C@H](CCCNC(=N)N)NC(=O)[C@H](CCCNC(=N)N)NC(=O)[C@H](CCCNC(=N)N)NC(=O)CCCC[C@@H]3SC[C@@H]4NC(=O)N[C@@H]43)C(=O)O)cc2)cc1 (Biotin-RRRRRRRRER[X5]-OH)
6 | 48.1 | 47.1 | – | – | COc1ccccc1-c1ccc(C[C@H](NC(=O)[C@H](CCCNC(=N)N)NC(=O)[C@H](CCC(=O)O)NC(=O)[C@H](CCCNC(=N)N)NC(=O)[C@H](CCCNC(=N)N)NC(=O)[C@H](CCCNC(=N)N)NC(=O)[C@H](CCCNC(=N)N)NC(=O)[C@H](CCCNC(=N)N)NC(=O)[C@H](CCCNC(=N)N)NC(=O)[C@H](CCCNC(=N)N)NC(=O)[C@H](CCCNC(=N)N)NC(=O)CCCC[C@@H]2SC[C@@H]3NC(=O)N[C@@H]32)C(=O)O)cc1 (Biotin-RRRRRRRRER[Phe(4-(2-MeO-Ph))]-OH)
7 | 38.3 | 50.9 | – | – | COc1cccc(OC)c1-c1ccc(C[C@H](NC(=O)[C@H](CCCNC(=N)N)NC(=O)[C@H](CCC(=O)O)NC(=O)[C@H](CCCNC(=N)N)NC(=O)[C@H](CCCNC(=N)N)NC(=O)[C@H](CCCNC(=N)N)NC(=O)[C@H](CCCNC(=N)N)NC(=O)[C@H](CCCNC(=N)N)NC(=O)[C@H](CCCNC(=N)N)NC(=O)[C@H](CCCNC(=N)N)NC(=O)[C@H](CCCNC(=N)N)NC(=O)CCCC[C@@H]2SC[C@@H]3NC(=O)N[C@@H]32)C(=O)O)cc1 (Biotin-RRRRRRRRER[X3]-OH)
8 | 8.73 | 18.2 | – | – | N=C(N)NCCC[C@H](NC(=O)CCCC[C@@H]1SC[C@@H]2NC(=O)N[C@@H]21)C(=O)N[C@@H](CCCNC(=N)N)C(=O)N[C@@H](CCCNC(=N)N)C(=O)N[C@@H](CCCNC(=N)N)C(=O)N[C@@H](CCCNC(=N)N)C(=O)N[C@@H](CCCNC(=N)N)C(=O)N[C@@H](CCCNC(=N)N)C(=O)N[C@@H](CCCNC(=N)N)C(=O)N[C@@H](CCC(=O)O)C(=O)N[C@@H](CCCNC(=N)N)C(=O)N[C@@H](Cc1ccc(O)cc1)C(=O)O (Biotin-RRRRRRRRERY-OH)
9 | 71.7 | 64.8 | inactive | Active | N=C(N)NCCC[C@H](NC(=O)CCCC[C@@H]1SC[C@@H]2NC(=O)N[C@@H]21)C(=O)N[C@@H](CCCNC(=N)N)C(=O)N[C@@H](CCCNC(=N)N)C(=O)N[C@@H](CCCNC(=N)N)C(=O)N[C@@H](CCCNC(=N)N)C(=O)N[C@@H](CCCNC(=N)N)C(=O)N[C@@H](CCCNC(=N)N)C(=O)N[C@@H](CCCNC(=N)N)C(=O)N[C@@H](CCC(=O)O)C(=O)N[C@@H](CCCNC(=N)N)C(=O)N[C@@H](Cc1ccc(C2CCCCC2)cc1)C(=O)O (Biotin-RRRRRRRRER[X1]-OH)
10 | 47.4 | 57.3 | – | – | Cc1ccc(-c2ccc(C[C@H](NC(=O)[C@H](CCCNC(=N)N)NC(=O)[C@H](CCC(=O)O)NC(=O)[C@H](CCCNC(=N)N)NC(=O)[C@H](CCCNC(=N)N)NC(=O)[C@H](CCCNC(=N)N)NC(=O)[C@H](CCCNC(=N)N)NC(=O)[C@H](CCCNC(=N)N)NC(=O)[C@H](CCCNC(=N)N)NC(=O)[C@H](CCCNC(=N)N)NC(=O)[C@H](CCCNC(=N)N)NC(=O)CCCC[C@@H]3SC[C@@H]4NC(=O)N[C@@H]43)C(=O)O)cc2)cc1 (Biotin-RRRRRRRRER[Bip(4'-Me)]-OH)
